Columns and labels:
[1] = target: hERG (KCNH2) (Homo sapiens, UniProt Q12809); experiment: Displacement of [35S][…] from human ERG channel at 10 uM
Outline: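 hERG binding assay measuring displacement of 35S-labeled MK-0499, a known hERG blocker. Test compound at 10 μM; result expressed as percent inhibition of binding.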

[2] = system: Rattus norvegicus; experiment: Antiallodynic activity in rat spinal nerve ligation model of neuropathic pain assessed as reversal of allodynia at 10 mg/kg, po after 4 hrs; format: functional
Outline: (§1)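 Rat spinal nerve ligation (Chung) neuropathic pain model; compound given orally as a single dose (10 or 30 mg/kg). Allodynia reversal read at 2 h and 4 h after dosing, expressed as percent reversal.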

[3] = system: Rattus norvegicus; experiment: Antiallodynic activity in rat spinal nerve ligation model of neuropathic pain assessed as reversal of allodynia at 10 mg/kg, po after 2 hrs; format: functional; outline: as §1
[4] = target: T1, Sodium channel protein type 9 subunit alpha (Homo sapiens, UniProt Q15858); experiment: Inhibition of human Nav 1.7 channel by voltage-ion-probe-reader
Outline: (§2)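 Functional membrane-potential FRET assay on voltage-gated hNav1.7, read on a voltage-ion-probe reader (VIPR). Results given as IC50 or as percent inhibition at 10 μM.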
Target sequence in this assay (Q15858 whole entry): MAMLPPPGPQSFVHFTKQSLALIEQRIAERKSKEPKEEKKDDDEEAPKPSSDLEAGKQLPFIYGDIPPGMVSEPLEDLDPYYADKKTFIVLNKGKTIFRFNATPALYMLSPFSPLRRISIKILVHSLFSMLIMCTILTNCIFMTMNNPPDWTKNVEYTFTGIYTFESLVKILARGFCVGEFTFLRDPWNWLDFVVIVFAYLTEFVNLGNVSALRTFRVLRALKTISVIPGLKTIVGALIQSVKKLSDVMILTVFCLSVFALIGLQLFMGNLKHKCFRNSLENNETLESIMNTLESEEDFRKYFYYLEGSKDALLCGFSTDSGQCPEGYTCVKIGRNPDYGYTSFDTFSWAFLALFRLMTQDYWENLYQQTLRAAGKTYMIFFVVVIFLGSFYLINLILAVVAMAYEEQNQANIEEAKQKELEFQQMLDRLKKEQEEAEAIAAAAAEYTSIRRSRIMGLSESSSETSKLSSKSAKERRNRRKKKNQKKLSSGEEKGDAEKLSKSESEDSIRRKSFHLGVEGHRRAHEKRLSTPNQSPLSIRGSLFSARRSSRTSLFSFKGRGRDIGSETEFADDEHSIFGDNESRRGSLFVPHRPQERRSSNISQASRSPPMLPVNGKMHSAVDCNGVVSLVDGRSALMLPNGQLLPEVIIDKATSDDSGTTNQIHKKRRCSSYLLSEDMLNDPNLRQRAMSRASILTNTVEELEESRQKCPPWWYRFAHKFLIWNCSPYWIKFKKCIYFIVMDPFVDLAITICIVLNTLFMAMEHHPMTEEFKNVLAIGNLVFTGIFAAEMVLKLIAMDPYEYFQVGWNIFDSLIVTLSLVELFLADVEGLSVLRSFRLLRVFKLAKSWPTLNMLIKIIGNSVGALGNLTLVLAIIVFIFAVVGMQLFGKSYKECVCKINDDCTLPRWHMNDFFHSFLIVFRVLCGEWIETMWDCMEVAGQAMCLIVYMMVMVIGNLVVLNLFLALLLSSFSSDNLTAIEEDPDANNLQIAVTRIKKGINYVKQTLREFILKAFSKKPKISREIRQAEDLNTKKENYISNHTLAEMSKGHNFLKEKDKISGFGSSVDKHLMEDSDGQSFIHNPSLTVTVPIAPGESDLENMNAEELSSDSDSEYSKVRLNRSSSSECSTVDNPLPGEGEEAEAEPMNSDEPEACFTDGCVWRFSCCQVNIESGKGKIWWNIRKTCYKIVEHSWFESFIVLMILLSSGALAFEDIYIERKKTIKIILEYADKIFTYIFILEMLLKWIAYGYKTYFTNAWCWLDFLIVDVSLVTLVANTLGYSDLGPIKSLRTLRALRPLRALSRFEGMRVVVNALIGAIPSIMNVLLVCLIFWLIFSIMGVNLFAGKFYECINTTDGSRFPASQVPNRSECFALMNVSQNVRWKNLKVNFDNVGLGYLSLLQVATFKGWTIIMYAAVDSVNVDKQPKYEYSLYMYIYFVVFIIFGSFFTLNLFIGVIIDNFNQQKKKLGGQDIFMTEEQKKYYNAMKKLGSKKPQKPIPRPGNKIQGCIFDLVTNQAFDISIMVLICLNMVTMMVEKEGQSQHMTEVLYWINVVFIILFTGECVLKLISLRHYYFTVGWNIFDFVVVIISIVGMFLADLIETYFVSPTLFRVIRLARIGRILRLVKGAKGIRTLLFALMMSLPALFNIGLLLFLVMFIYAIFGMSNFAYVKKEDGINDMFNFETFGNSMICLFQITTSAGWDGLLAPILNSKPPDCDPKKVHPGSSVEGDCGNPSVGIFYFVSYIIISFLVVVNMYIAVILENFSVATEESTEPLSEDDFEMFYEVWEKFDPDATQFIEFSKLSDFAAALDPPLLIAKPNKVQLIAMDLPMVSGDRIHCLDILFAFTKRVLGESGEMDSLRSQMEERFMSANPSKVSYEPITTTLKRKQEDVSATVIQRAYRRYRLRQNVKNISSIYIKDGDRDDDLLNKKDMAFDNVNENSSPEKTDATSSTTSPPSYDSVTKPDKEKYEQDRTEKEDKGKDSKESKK

[5] = target: T1, Sodium channel protein type 9 subunit alpha; experiment: Inhibition of human Nav 1.7 channel by electrophysiology
Target sequence in this assay (Q15858 whole entry): as above

[6] = target: Cytochrome P450 2C9 (Homo sapiens, UniProt P11712); experiment: Inhibition of CYP2C9; format: ADME
[7] = target: Cytochrome P450 3A4 (Homo sapiens, UniProt P08684); experiment: Inhibition of CYP3A4; format: ADME
[8] = target: Cytochrome P450 2D6 (Homo sapiens, UniProt P10635); experiment: Inhibition of CYP2D6; format: ADME
[9] = Clearance in rat plasma at 1 mg/kg, ip; format: ADME, organism-based; parameters: dose 1 mg/kg, route intraperitoneal
[10] = target: T1, Sodium channel protein type 9 subunit alpha; experiment: Inhibition of human Nav 1.7 channel at 10 uM by voltage-ion-probe-reader; outline: as §2
Target sequence in this assay (Q15858 whole entry, looked up): as the sequence (Q15858 whole entry) above

[11] = organism: Canis familiaris; experiment: Plasma clearance in dog; format: ADME, organism-based, Canis lupus familiaris; settings: in vivo
[12] = system: Mus musculus; experiment: Anticonvulsant activity in mouse assessed as protection against maximal electric shock-induced tonic seizures at 10 mg/kg, po after 4 hrs; format: functional
Outline: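 Mouse maximal electroshock (MES) seizure model. Oral dose 10 mg/kg, given 4 h before the shock. Read-out is protection from tonic seizures, expressed as percent.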

[13] = system: Rattus norvegicus; experiment: Neurotoxicity in rat assessed as effect on motor coordination by measuring reduced latency at 30 mg/kg, po by rotarod test; format: toxicity, organism-based; parameters: dose 30 mg/kg, route oral; settings: in vivo
Outline: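 Rat rotarod test of motor coordination after oral dosing (30 or 100 mg/kg). Read-out is latency on the rotarod.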

[14] = Half life in dog; format: ADME, organism-based, Canis lupus familiaris; settings: in vivo
[15] = system: Liver; experiment: Metabolic stability in dog liver microsomes after 60 mins; format: functional; settings: Canis lupus familiaris, Microsome
Outline: (§3)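 Compound incubated for 60 min with liver microsomal preparations. Conversion to the carboxylic acid metabolite formed by carboxamide hydrolysis was followed.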

[16] = system: Rattus norvegicus; experiment: Antiallodynic activity in rat spinal nerve ligation model of neuropathic pain assessed as reversal of mechanical allodynia at 3 mg/kg, po bid for 2 days measured after 2 hrs post final dose; format: functional
Outline: (§4)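 Rat spinal nerve ligation (Chung) model; oral dosing at 3 mg/kg bid for 2 days. Reversal of mechanical allodynia read at 2 h and 4 h, expressed as percent reversal; significance given as p values.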

[17] = system: Rattus norvegicus; experiment: Antiallodynic activity in rat spinal nerve ligation model of neuropathic pain assessed as reversal of allodynia at 30 mg/kg, po after 4 hrs; format: functional; outline: as §1
[18] = system: Liver microsomes; experiment: Metabolic stability in human liver microsomes after 60 mins; format: functional; settings: Microsome; outline: as §3
[19] = Volume of distribution in rat; format: ADME, organism-based; settings: in vivo
[20] = Volume of distribution in dog; format: ADME, organism-based, Canis lupus familiaris; settings: in vivo
[21] = Oral bioavailability dog; format: ADME, organism-based, Canis lupus familiaris; settings: in vivo
[22] = organism: Macaca mulatta; experiment: Metabolic stability in monkey liver microsomes after 60 mins; format: functional; settings: Microsome; outline: as §3
[23] = Oral bioavailability in rat; format: ADME, organism-based; settings: in vivo
[24] = system: Liver microsomes; experiment: Metabolic stability in rat liver microsomes after 60 mins; format: functional; settings: Microsome; outline: as §3
[25] = target: T2, Nuclear receptor subfamily 1 group I member 2 (Homo sapiens, UniProt O75469); experiment: Induction of human PXR by induction assay
T2 sequence (O75469 whole entry): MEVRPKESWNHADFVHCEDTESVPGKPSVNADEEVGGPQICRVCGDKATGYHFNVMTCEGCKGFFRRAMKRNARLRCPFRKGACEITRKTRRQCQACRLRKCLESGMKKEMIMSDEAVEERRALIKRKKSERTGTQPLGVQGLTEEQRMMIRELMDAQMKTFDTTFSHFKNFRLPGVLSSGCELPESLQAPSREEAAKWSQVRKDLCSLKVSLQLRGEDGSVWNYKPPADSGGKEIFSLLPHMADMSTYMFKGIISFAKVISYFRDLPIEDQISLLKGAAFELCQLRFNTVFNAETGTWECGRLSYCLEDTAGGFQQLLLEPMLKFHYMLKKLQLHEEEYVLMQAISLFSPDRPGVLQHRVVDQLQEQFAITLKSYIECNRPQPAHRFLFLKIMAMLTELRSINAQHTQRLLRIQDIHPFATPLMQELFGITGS

[26] = organism: Rattus norvegicus; experiment: Plasma clearance in rat; format: ADME, organism-based; settings: in vivo
[27] = system: Rattus norvegicus; experiment: Antiallodynic activity in rat spinal nerve ligation model of neuropathic pain assessed as reversal of mechanical allodynia at 3 mg/kg, po bid for 2 days measured after 4 hrs post final dose; format: functional; outline: as §4
[28] = Half life in rat; format: ADME, organism-based; settings: in vivo
[29] = system: Rattus norvegicus; experiment: Antiallodynic activity in rat spinal nerve ligation model of neuropathic pain assessed as reversal of allodynia at 30 mg/kg, po after 2 hrs; format: functional; outline: as §1

Chain of hERG (KCNH2) (Q12809 whole entry): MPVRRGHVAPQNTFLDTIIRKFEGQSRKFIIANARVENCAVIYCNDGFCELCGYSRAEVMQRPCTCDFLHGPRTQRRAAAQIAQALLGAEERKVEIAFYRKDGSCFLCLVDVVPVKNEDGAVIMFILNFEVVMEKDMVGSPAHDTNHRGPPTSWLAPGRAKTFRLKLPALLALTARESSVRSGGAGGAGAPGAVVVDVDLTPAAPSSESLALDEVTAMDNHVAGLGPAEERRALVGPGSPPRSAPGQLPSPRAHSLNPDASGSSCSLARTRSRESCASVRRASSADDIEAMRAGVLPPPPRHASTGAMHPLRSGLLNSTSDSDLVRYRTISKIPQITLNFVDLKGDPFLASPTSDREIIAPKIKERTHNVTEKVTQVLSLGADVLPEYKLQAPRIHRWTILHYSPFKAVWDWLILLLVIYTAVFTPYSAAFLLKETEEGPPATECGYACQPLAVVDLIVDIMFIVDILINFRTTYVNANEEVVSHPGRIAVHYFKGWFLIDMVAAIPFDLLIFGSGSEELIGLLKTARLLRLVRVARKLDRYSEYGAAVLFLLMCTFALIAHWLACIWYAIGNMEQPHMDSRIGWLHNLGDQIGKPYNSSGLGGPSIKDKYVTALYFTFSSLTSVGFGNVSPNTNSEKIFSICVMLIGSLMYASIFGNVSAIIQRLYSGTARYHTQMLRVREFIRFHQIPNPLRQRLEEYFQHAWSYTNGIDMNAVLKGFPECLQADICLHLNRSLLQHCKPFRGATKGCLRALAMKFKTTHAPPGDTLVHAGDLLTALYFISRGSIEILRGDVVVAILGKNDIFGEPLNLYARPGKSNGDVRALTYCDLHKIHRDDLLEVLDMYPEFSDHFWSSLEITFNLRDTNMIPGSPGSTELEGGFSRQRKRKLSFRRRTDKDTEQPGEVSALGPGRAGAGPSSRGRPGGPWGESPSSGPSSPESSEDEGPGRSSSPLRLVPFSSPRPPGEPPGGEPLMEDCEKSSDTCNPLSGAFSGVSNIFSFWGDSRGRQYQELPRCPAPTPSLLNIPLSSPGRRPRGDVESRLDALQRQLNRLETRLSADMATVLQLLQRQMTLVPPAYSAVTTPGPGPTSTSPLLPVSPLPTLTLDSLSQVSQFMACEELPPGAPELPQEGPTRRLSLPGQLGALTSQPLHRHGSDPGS
Chain of Cytochrome P450 2D6 (P10635 whole entry): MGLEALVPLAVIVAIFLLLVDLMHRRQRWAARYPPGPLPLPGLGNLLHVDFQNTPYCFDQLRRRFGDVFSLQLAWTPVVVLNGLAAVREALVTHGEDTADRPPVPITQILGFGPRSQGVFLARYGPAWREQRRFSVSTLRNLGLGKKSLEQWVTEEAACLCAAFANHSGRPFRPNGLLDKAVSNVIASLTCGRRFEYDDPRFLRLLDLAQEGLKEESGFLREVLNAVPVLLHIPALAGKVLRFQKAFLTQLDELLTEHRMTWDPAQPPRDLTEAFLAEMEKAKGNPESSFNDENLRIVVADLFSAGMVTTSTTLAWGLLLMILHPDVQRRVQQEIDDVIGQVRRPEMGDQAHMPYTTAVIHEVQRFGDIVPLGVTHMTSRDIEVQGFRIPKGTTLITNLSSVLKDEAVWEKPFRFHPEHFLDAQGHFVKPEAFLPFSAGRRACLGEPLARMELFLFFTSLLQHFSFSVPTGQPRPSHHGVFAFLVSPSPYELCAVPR
Chain of Cytochrome P450 3A4 (P08684 whole entry): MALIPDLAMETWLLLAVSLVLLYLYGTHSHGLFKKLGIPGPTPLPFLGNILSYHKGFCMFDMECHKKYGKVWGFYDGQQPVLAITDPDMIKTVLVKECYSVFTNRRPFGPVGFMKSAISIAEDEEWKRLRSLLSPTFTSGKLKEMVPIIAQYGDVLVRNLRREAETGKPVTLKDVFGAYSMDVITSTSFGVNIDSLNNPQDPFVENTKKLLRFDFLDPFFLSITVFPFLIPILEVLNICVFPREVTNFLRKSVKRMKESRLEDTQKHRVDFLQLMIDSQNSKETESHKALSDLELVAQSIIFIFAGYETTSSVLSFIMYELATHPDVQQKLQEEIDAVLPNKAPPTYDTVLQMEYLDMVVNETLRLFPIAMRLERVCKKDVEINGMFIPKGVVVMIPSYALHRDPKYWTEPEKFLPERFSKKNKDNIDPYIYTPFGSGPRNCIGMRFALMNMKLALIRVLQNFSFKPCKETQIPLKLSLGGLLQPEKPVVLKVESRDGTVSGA
Chain of Cytochrome P450 2C9 (P11712 whole entry): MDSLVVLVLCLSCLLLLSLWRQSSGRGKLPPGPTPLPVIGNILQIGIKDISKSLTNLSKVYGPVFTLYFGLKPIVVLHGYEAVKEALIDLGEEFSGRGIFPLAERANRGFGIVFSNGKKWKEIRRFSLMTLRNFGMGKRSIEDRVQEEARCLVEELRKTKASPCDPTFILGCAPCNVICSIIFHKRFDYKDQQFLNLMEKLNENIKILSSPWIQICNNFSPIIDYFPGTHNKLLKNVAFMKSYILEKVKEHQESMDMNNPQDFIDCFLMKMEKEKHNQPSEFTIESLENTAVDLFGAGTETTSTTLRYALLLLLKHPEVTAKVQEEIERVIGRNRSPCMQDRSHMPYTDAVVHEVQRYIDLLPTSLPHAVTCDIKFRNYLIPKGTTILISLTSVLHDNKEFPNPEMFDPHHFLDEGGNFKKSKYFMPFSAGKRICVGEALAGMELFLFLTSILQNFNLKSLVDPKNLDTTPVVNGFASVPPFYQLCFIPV

Molecule `Cc1cc(C(N)=O)nn1-c1cccc(-c2ccccc2OCC(F)(F)F)c1` has an inhibition at 10 µM [1] of 43%, an Activity [2] of 4% and an Activity [3] of 18%. For the same molecule, the IC50 [4] was 187 nM.
With `Cc1cc(C(N)=O)nn1-c1cccc(-c2ccccc2OCC(F)(F)C(F)(F)F)c1` the inhibition at 10 µM [1] was 49%, the Activity [2] was 9% and the Activity [3] was 15%. It also gave an IC50 [4] of 128 nM.
With `Cc1cc(C(N)=O)nn1-c1ccc(F)c(-c2ccccc2OC(F)(F)F)c1` the inhibition at 10 µM [1] was 66% and the IC50 [4] was 162 nM.
Work on `Cc1cc(C(N)=O)nn1-c1cccc(-c2ccccc2Oc2ccccc2)c1` yielded an inhibition at 10 µM [1] of 13% and an IC50 [4] of 875 nM.
`NC(=O)c1nc(-c2cccc(-c3ccccc3OC(F)(F)F)c2)cs1` showed a Ki [5] of 15 nM.
`Cc1cc(C(N)=O)nn1-c1cccc(-c2cccc(F)c2C(F)(F)F)c1` showed an inhibition at 10 µM [1] of 73% and an IC50 [4] of 781 nM.
`Cc1cc(C(N)=O)nn1-c1cccc(-c2cc(C(F)(F)F)ccc2C(F)(F)F)c1` gave an inhibition at 10 µM [1] of 51%, an Activity [2] of 35% and an IC50 [6] of 2600 nM. The Activity [3] was 39%, the IC50 [4] was 272 nM and the IC50 [7] was 51000 nM. The IC50 [8] was 33000 nM.
`Cc1cc(C(N)=O)nn1-c1cccc(-c2ccc(Cl)cc2C(F)(F)F)c1` gave an inhibition at 10 µM [1] of 45%, an Activity [2] of 0% and an Activity [3] of 8%. It also gave an IC50 [4] of 243 nM.
`Cc1cc(C(N)=O)nn1-c1cccc(-c2c(F)cccc2C(F)(F)F)c1` gave an inhibition at 10 µM [1] of 74%, an Activity [2] of 2% and an Activity [3] of 12%. It also gave an IC50 [4] of 71 nM.
`Cc1cc(C(N)=O)nn1-c1ccc(OC(F)(F)F)c(-c2ccccc2OC(F)(F)F)c1` gave an inhibition at 10 µM [1] of 77% and an IC50 [4] of 373 nM.
In the case of `Cc1cc(C(N)=O)nn1-c1cccc(-c2cc(F)ccc2C(F)(F)F)c1`, the inhibition at 10 µM [1] is reported as 41% and the IC50 [4] is reported as 412 nM.
For `CC(C)(C)c1cc(C(N)=O)nn1-c1cccc(-c2ccccc2OC(F)(F)F)c1`, the IC50 [4] was 1370 nM.
Work on `Cc1cc(C(N)=O)nn1-c1cccc(-c2ccccc2Cl)c1` yielded an inhibition at 10 µM [1] of 8% and an IC50 [4] of 738 nM.
In the case of `NC(=O)n1ccc(-c2ccc(-c3ccccc3Cl)cc2)n1`, the Ki [5] is reported as 111 nM and the CL/F [9] is reported as 125 mL/min/kg.
Work on `Cc1cc(C(N)=O)nn1-c1cccc(-c2cc(C(F)(F)F)cc(C(F)(F)F)c2)c1` yielded an inhibition [10] of 17%.
In the case of `NC(=O)c1cc(N)n(-c2cccc(-c3ccccc3OC(F)(F)F)c2)n1`, the inhibition at 10 µM [1] is reported as 44% and the IC50 [4] is reported as 111 nM.
With `Cc1cc(C(N)=O)nn1-c1cccc(-c2c(C(F)(F)F)cccc2C(F)(F)F)c1` the inhibition at 10 µM [1] was 67%, the Activity [2] was 6% and the Activity [3] was 16%. For the same molecule, the IC50 [4] was 41 nM.
Molecule `NC(=O)n1ccc(-c2cccc(-c3ccccc3Cl)c2)n1` has a Ki [5] of 18 nM and a CL/F [9] of 123 mL/min/kg.
Molecule `Cc1cc(C(N)=O)nn1-c1cc(-c2ccccc2OC(F)(F)F)ccc1F` has an inhibition at 10 µM [1] of 62%, an Activity [2] of 8% and an Activity [3] of 17%. For the same molecule, the IC50 [4] was 222 nM.
Work on `NC(=O)n1ccc(-c2ccc(Oc3ccc(Cl)cc3F)cc2)n1` yielded a Ki [5] of 13 nM.
`Cc1cc(C(N)=O)nn1-c1cccc(-c2ccccc2C(F)(F)F)c1` showed an inhibition at 10 µM [1] of 68%, an Activity [2] of 19% and an Activity [3] of 14%. The IC50 [4] was 163 nM.
With `NC(=O)c1cc(-c2cccc(-c3ccccc3OC(F)(F)F)c2)n[nH]1` the inhibition at 10 µM [1] was 94% and the IC50 [4] was 508 nM.
Molecule `Cc1cc(C(N)=O)nn1-c1cccc(-c2ccccc2OC(F)(F)F)c1` has an inhibition at 10 µM [1] of 6%, an Activity [2] of 11% and an Activity [3] of 33%. For the same molecule, the IC50 [4] was 224 nM.
Work on `NC(=O)c1ccn(-c2cccc(-c3ccccc3OC(F)(F)F)c2)n1` yielded an inhibition at 10 µM [1] of 51% and an IC50 [4] of 65 nM.
For `Cc1cc(C(N)=O)nn1-c1cccc(-c2ccc(C(F)(F)F)cc2C(F)(F)F)c1`, the clearance [11] was 16 mL/min/kg, the Activity [12] was 90% and the Activity [13] was “Not Active”. The half-life [14] was 1.4 h, the Stability [15] was “Stable” and the inhibition at 10 µM [1] was 53%. The Activity [2] was 32%, the Activity [16] was 80% and the Activity [17] was 55%. For the same molecule, the Stability [18] was “Stable”, the Vd [19] was 3.1 L/kg and the Vd [20] was 1.43 L/kg. It also gave a bioavailability [21] of 50%, an IC50 [6] of 9000 nM and an Activity [3] of 35%. For the same molecule, the IC50 [4] was 426 nM, the Stability [22] was “Stable” and the bioavailability [23] was 55%. For the same molecule, the IC50 [7] was > 100000 nM, the Stability [24] was “Unstable” and the IC50 [25] was > 25000 nM. The IC50 [8] was > 100000 nM, the clearance [26] was 11 mL/min/kg and the Activity [27] was 87%. It also gave a half-life [28] of 2 h and an Activity [29] of 69%.

From ChEMBL document CHEMBL1221355, “Substituted biaryl pyrazoles as sodium channel blockers” (Bioorg Med Chem Lett, 2010)
